LMPTP inh – LMPTP phosphatase inhibitors, primary screen, biochemical, fluorescence intensity, uHTS; Low molecular weight phosphotyrosine protein phosphatase (Homo sapiens), P24666; AID 651560, 2012; inhibition, % at 20 µM; recombinant LMPTP-A, OMFP fluorogenic substrate; 0.22% of 360,000 active;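 active = compounds that cut the enzyme signal by at least half of the control window in the single-dose screen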
Target sequence (P24666 whole entry, looked up): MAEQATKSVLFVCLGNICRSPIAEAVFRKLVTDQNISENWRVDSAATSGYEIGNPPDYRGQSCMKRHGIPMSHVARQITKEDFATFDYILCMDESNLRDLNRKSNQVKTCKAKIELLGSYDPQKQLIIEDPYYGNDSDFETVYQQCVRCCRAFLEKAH
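Test system: LMPTP-A phosphatase enzyme; input: 0.625 nM LMPTP-A final; reagent: OMFP substrate, 400 µM final; compound dosing: 20 µM single dose, 3% DMSO; incubation: 50 min dark incubation at room temperature; measured by: endpoint fluorescence intensity from OMFP dephosphorylation; measure: % inhibition relative to no-enzyme and uninhibited control wells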
STEP block – STEP phosphatase inhibitors, primary screen, biochemical, fluorescence intensity, uHTS | Tyrosine-protein phosphatase non-receptor type 5 (Homo sapiens), P54829 | recombinant STEP, OMFP fluorogenic substrate | 0.25% of 360,000 active | inhibition, % at 20 µM;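 active = inhibition at 20 µM, scaled per plate between control wells, above about 37%, limit read from the data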
Target sequence (P54829 whole entry, looked up): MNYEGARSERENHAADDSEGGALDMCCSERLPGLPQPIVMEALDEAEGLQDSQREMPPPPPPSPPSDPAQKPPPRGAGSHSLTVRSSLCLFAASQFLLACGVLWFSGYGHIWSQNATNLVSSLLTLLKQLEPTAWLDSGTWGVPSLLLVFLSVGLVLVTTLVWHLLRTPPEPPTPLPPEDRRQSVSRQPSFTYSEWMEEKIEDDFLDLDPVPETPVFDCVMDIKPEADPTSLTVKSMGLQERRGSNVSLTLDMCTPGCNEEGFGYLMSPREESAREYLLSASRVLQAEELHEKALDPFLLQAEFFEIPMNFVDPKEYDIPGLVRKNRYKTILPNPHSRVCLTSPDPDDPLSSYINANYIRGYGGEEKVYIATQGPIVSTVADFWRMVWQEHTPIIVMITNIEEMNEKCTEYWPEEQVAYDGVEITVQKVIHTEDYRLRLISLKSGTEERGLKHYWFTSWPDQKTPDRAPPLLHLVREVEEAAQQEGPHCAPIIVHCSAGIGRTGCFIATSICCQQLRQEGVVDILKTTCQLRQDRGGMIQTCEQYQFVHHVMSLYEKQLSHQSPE
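System: STEP (striatal-enriched tyrosine phosphatase) enzyme, cell-free; medium: Bis-Tris pH 6.0 buffer with DTT, detergent; dosing: 20 µM, 1% DMSO; times: reaction 20 min, ambient temperature; detection: fluorescence, 480/540 nm; read-out basis: normalized % inhibition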
DNMT1 inh – human DNMT1 methyltransferase inhibitors, primary screen, biochemical, molecular beacon, fluorescence, HinP1I cleavage, uHTS; DNA (cytosine-5)-methyltransferase 1 (Homo sapiens), P26358; 0.83% of 360,000 active; AID 588458, 2011; inhibition (reported as % activation of signal), % at 10 µM; in the data active = inhibition above about 50%
GRK2 inh – compounds blocking aptamer binding on GRK2 – biochemical, human GRK2, bead flow cytometry, HTS, primary screen | FAM-aptamer displacement from GRK2 | inhibition of aptamer binding, % at 10 µM | 0.59% of 330,000 active | AID 488847, 2010;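 active = inhibition of aptamer binding above 40%, roughly 3 SD of noise, on plates passing a quality check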;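 note: median bead fluorescence of bound FAM aptamer so fluorescent compounds give negative values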
SUMO1 PPI mod – modulators of SUMO1 protein-protein interactions, primary screen, biochemical, uHTS; inhibition, % at 20 µM; 0.33% of 360,000 active; SUMO1 binding to a labelled peptide, TR-FRET, 1 h; AID 602429, 2012; in the data active = inhibition above about 37%
Scp-1 inhibitor – Scp-1 phosphatase inhibitors, primary screen, biochemical, colorimetric, uHTS. Carboxy-terminal domain RNA polymerase II polypeptide A small phosphatase 1 (Homo …. Recombinant Scp1, phosphopeptide, malachite green phosphate absorbance. inhibition, % at 20 µM. 0.88% of 340,000 active. AID 493091, 2011;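 active = inhibition above about 50% at 20 µM, limit read from the data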
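Times: enzyme reaction 45 min at room temperature, colour 5 min, stabilisation 30 min. Material: SCP-1 catalytic fragment, aa 76-261. Medium: Acidic Tris acetate buffer with magnesium and detergent. Signal: colorimetric free-phosphate detection, absorbance 630 nm. Read-out basis: % inhibition of SCP-1 phosphate liberation. Reagent: Phosphorylated 17-residue peptide substrate.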
Beacon interf DR – spectral interference with molecular beacon fluorescence, dose response, artefact control for DNMT1 inhibitor project, biochemical, fluorescent molecular beacon. 200 tested, under 10 active. spectral interference counter-screen. IC50, µM. AID 602382, 2012. shares compounds with DNMT1 inh; call rule not given here
DNMT1 confirm – DNMT1 methyltransferase inhibitor retest, confirmation, biochemical, molecular beacon, fluorescence, single concentration | shares compounds with DNMT1 inh | DNMT1 molecular beacon HinP1I cleavage | inhibition, % at 10 µM | 8% of 2,300 active | AID 602385, 2012;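 active = average inhibition of at least 30% in the single-concentration confirmation test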
DNMT1 interf – beacon fluorescence artifact counter-screen. shares compounds with DNMT1 inh. DNMT1 molecular beacon spectral interference counterscreen, fluorescence 485/520. activation (fluorescence interference), % at 10 µM. 1% of 2,300 active;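 active = activation of at least 30% at 10 µM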;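 note: DNMT1 catalytic domain with a HinP1I cleavage step and a FAM/dabcyl DNA beacon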
A number is an active result; n = inactive; x = not tested or not shown. An excerpt weighted towards active compounds, which were near 2.1% of everything screened.

SMILES | LMPTP inh | STEP block | DNMT1 inh | GRK2 inh | SUMO1 PPI mod | Scp-1 inhibitor | DNMT1 confirm | DNMT1 interf | others
CCN(CC)c1nc(N)c2c(N)nc(OC)cc2c1C#N | n | n | 81 | n | 52 | n | n | n
N#Cc1c(SCC(=O)Nc2ccc(C(F)(F)F)cc2)sc2c(O)cc(=O)[nH]c12 | n | n | n | n | n | n | x | x
COc1ccc(S(=O)(=O)N(C)C[C@@H]2Oc3cc(C#CC4CCCCC4)ccc3S(=O)(=O)N([C@@H](C)CO)C[C@@H]2C)cc1 | n | n | n | x | n | x | x | x
COc1ccccc1-c1nnc2sc(-c3ccc(N(C)C)cc3)nn12 | n | n | n | n | n | n | x | x
O=C(CCN1C(=O)/C(=C\c2ccco2)SC1=S)Nc1ccc(C(=O)O)c(O)c1 | n | 42.8 | 91.1 | n | 65.5 | 79.7 | n | n
Cn1cc(/C=C/c2cc[n+](C)cc2)c2cc(F)ccc21 | n | n | 60 | n | n | n | 56 | 53
C=CCOC(=O)c1cc(-c2ccc(/C=C3\C(=O)NC(=O)C(C#N)=C3C)o2)ccc1Cl | n | n | 105 | x | 43 | 87 | 97 | n | Beacon interf DR=n
CCn1c(SCC(=O)NC(=O)NCc2ccco2)nc2sc(C)c(C)c2c1=O | n | n | 78 | n | 50 | n | n | n
Cc1ccccc1-c1ccc(=O)n(CC(=O)Nc2ccc(-n3cnnn3)cc2)n1 | n | n | 90 | n | n | n | n | n
CC(C)(C)OC(=O)NCc1ccc(NC(=O)c2nc[nH]c2C(=O)NCCCCCCNC(=O)c2[nH]cnc2C(=O)Nc2ccc(CNC(=O)OC(C)(C)C)cc2)cc1 | n | n | n | n | n | n | x | x
O=[N+]([O-])c1ccc(/C=N/NC(=S)Nc2ccc(Cl)cc2Cl)s1 | n | n | 60 | n | n | n | n | n
COc1cccc(N(C(=O)Cn2nnc(-c3ccc(Cl)cc3)n2)C(C(=O)NCC2CCCO2)c2ccc(C)cc2)c1 (stereo not given) | n | n | 59 | n | n | n | n | n
O=C(Nc1ccccc1)c1cc(C2CCCCN2C(=O)OCCF)on1 (stereo not given) | n | n | n | x | n | x | x | x
O=C(NCc1ccccc1)c1cc(C2COCCN2S(=O)(=O)c2cccs2)on1 (stereo not given) | n | n | n | x | n | x | x | x
CCc1nnc(NC(=O)c2oc3cc(C)c(C)cc3c2C)s1 | n | n | 53 | n | n | n | n | n
NS(=O)(=O)c1ccc(N/N=C/c2cn(-c3ccccc3)nc2-c2cccs2)c([N+](=O)[O-])c1 | n | n | n | n | n | n | n | n
Cc1ccc2cc3cc(C(=O)NCc4ccc5c(c4)OCO5)oc3nc2c1 | n | n | 54 | x | n | n | n | n
Cc1c(NC(=O)OCCNC(=O)Nc2ccccc2)sc(=S)n1C | n | n | n | n | n | n | x | x
Cc1ccc2oc(=O)c3cc(C(=O)NCCCN4CCCCCC4)sc3c2c1 | n | n | 67 | n | n | n | n | n
O=C(CSc1nc2scc(-c3ccco3)c2c(=O)n1-c1ccccc1)NCC1CCCO1 (stereo not given) | n | n | 93 | n | n | n | n | n
Fc1cc(F)c2nc(Nc3nc4cc5c(cc4s3)OCO5)sc2c1 | n | n | 72 | n | 83 | n | n | n
COc1ccc(S(=O)(=O)Cc2ccc(C(=O)O)o2)cc1 | n | n | n | n | n | n | x | x
O=S(=O)(Nc1c(S(=O)(=O)c2ccccc2)c2nc3ccccc3nc2n1C1CCCCC1)c1ccccc1 | n | n | 67 | n | 50 | n | 46 | n | Beacon interf DR=n
C[C@H]1CCCCO[C@H](CN(C)Cc2ccccc2)[C@@H](C)CN([C@@H](C)CO)C(=O)c2cc(NC(=O)CCC(F)(F)F)ccc2O1 | n | n | 64.7 | x | n | x | n | n
NC(=O)c1nc[nH]c1C(=O)Nc1cccc(C(F)(F)F)c1 | n | n | n | n | n | n | x | x
SMILES | LMPTP inh | STEP block | DNMT1 inh | GRK2 inh | SUMO1 PPI mod | Scp-1 inhibitor | DNMT1 confirm | DNMT1 interf | others
COc1ccc2c(Cl)c(C(=O)N/N=C/c3ccc4c(c3)OCO4)sc2c1 | n | n | 62.0 | n | n | n | n | n
CC(=O)Nc1ccc(NC(=S)NC(=O)/C=C/c2ccc(Cl)cc2)cc1 | n | n | n | n | n | n | x | x
N#Cc1ccccc1/C=N/Nc1nc(-c2ccccc2)c2cc(Cl)ccc2n1 | n | n | 66 | n | n | n | n | n
CCN(CC(O)Cn1c2ccccc2c2ccccc21)S(=O)(=O)c1ccc(C)cc1 (stereo not given) | n | n | n | n | n | n | x | x
O=S(=O)(NCc1ccccc1)c1ccc(Cl)cc1 | n | n | n | n | n | n | x | x
COc1cccc(CNc2nc(NC(C)C)nc3ccsc23)c1 | n | n | n | x | n | x | x | x
COc1cc2c(cc1NC(=O)CSc1cccc[n+]1[O-])oc1ccccc12 | n | n | 72 | n | n | n | n | n
Cn1cc(CN2C[C@H]3CC[C@H]2C3)c(-c2ccccc2F)n1 | n | n | 58 | n | n | n | n | n
CC(C)C[C@@H]1NC(=O)[C@H](Cc2ccccc2)N(C)C(=O)[C@H](C)NC(=O)c2ccccc2NC(=O)[C@H](Cc2ccc(O)cc2)N(C)C1=O | n | n | 79 | n | n | n | n | n
COc1cccc2c1OCC(C(=O)O)C2 (stereo not given) | n | n | 53 | n | n | n | n | n
COc1ccc(S(=O)(=O)Nc2ccc(S(=O)(=O)Nc3cc(C)nc(C)n3)cc2)cc1OC | n | n | 76 | n | n | n | n | n
CCOC(=O)C1=CC[C@@H](c2ccccc2)N(S(=O)(=O)c2ccc(C)cc2)[C@H]1C=C(C)C | n | n | n | x | n | x | x | x
CCCCN1C(=O)C(CC(=O)NC2CCCCC2)CC(C(=O)N(C)C)=C1C (stereo not given) | n | n | n | x | n | x | x | x
CC1CCN(CC(O)COC2CC(C)CC(C)(C)C2)CC1 (stereo not given) | n | n | n | n | n | n | x | x
CCN(CC)c1ccc2cc(C(=O)c3cccs3)c(=O)oc2c1 | n | n | n | x | n | x | x | x
CCC1=NN2C(=N)/C(=C\c3cccn3-c3ccc(Cl)cc3)C(=O)N=C2S1 | n | n | n | n | n | n | x | x
